Two molecules from article PMC9052103 (RSC Advances, 2020) can be followed below.

Where two headings read alike, the source gives them in different places.

For experiment [1], the system named is S. aureus ATCC 29213. Briefly: MIC, 96-well microtiter broth dilution. The following applies: for MIC: Staphylococcus aureus. The class given is cell-based.
In a further experiment the test system is S. aureus ATCC 43300. Briefly: MIC, 96-well microtiter broth dilution. The class given is cell-based.
A further experiment deals with S. aureus ATCC BAA-41. As to the kind of experiment: MIC, 96-well microtiter broth dilution. The class given is cell-based.
Another experiment deals with S. aureus ATCC BAA-44. Briefly: MIC, 96-well microtiter broth dilution. The class given is cell-based.
The next experiment concerns S. aureus ATCC BAA-1747. Briefly: MIC, 96-well microtiter broth dilution. The class given is cell-based.
The subject of a further experiment is S. aureus ATCC BAA-1720. Briefly: MIC, 96-well microtiter broth dilution. The class given is cell-based.
A further experiment deals with E. faecalis ATCC 29212. As to the kind of experiment: MIC, 96-well microtiter broth dilution. The class given is cell-based.
In a further experiment the test system is E. faecium ATCC 49624. Briefly: MIC, 96-well microtiter broth dilution. The class given is cell-based.
For another experiment, the system named is E. faecium ATCC 700221. Briefly: MIC, 96-well microtiter broth dilution. The class given is cell-based.
For experiment [2], the system named is S. epidermidis ATCC 12228. Briefly: MIC, 96-well microtiter broth dilution. The class given is cell-based.
In the next experiment the test system is B. subtilis 168. As to the kind of experiment: MIC, 96-well microtiter broth dilution. The class given is cell-based.
The test system of the next experiment is E. coli ATCC 25922. Briefly: MIC, 96-well microtiter broth dilution. The class given is cell-based.
The subject of a further experiment is E. coli ATCC BAA-2469. As to the kind of experiment: MIC, 96-well microtiter broth dilution. The following applies: NDM-1 expressing strain. The class given is cell-based.
For experiment [3], the system named is K. pneumoniae ATCC BAA-2470. Briefly: MIC, 96-well microtiter broth dilution. The class given is cell-based. The settings on record: NDM-1 expressing strain.
For another experiment, the system named is A. baumannii ATCC 19606. As to the kind of experiment: MIC, 96-well microtiter broth dilution. The class given is cell-based. The settings on record: Multi-drug resistant strain.
Experiment [4] deals with P. aeruginosa ATCC BAA-2108. As to the kind of experiment: MIC, 96-well microtiter broth dilution. The class given is cell-based. The settings on record: Multi-drug resistant strain.
The test system of another experiment is E. cloacae ATCC BAA-1143. As to the kind of experiment: MIC, 96-well microtiter broth dilution. The class given is cell-based. The settings on record: AmpC beta-lactamase expressing strain.
The next experiment deals with E. coli ATCC 8739. Briefly: MIC, 96-well microtiter broth dilution. The following applies: Escherichia coli, ATCC8739, read-out: MIC E. coli ATCC 8739. The class given is cell-based.
For experiment [5], the system named is human bronchial epithelium cells (16HBE). Briefly: CCK-8 cytotoxicity assay. The class given is cell-based. The settings on record: 48 h, read-out: IC50 16HBE. The gist of the method:
(§1)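 Cells seeded at 5000 per well and allowed to adhere overnight at 37 °C, then exposed to test compound for 48 h. CCK-8 reagent added for a further 3 h, with absorbance read at 450 nm. Triplicates.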

The test system of experiment [6] is human renal tubular epithelial cells (HK-2). As to the kind of experiment: CCK-8 cytotoxicity assay. The class given is cell-based. The settings on record: Epithelial cell, 48 h, read-out: IC50 HK-2. An outline of the steps: as §1
Experiment [7] concerns mouse fibroblast cells (L929). As to the kind of experiment: CCK-8 cytotoxicity assay. The settings on record: L929, 48 h, read-out: IC50 L929. The class given is cell-based. An outline of the steps: as §1
For a further experiment, the target named is SaFtsZ (Staphylococcus aureus, UniProt P0A031). As to the kind of experiment: SaFtsZ binding affinity assay. Further details: species or system S. aureus. The gist of the method: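 Fluorescence titration at 25 °C in 50 mM Tris–HCl pH 7.4, 50 mM KCl, 2 mM magnesium acetate. Test compound at 3.51 or 3.68 μM titrated with SaFtsZ in 0.4 μM steps (0.4–6.4 μM), equilibrating 2 min per step. Excitation 493 nm, emission 500–700 nm, buffer-titration background subtracted. Kd obtained by nonlinear fit to an independent-site model.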

The target of the next experiment is T1, S. aureus FtsZ (Staphylococcus aureus, UniProt P0A031).
T1 sequence (P0A031 1-390): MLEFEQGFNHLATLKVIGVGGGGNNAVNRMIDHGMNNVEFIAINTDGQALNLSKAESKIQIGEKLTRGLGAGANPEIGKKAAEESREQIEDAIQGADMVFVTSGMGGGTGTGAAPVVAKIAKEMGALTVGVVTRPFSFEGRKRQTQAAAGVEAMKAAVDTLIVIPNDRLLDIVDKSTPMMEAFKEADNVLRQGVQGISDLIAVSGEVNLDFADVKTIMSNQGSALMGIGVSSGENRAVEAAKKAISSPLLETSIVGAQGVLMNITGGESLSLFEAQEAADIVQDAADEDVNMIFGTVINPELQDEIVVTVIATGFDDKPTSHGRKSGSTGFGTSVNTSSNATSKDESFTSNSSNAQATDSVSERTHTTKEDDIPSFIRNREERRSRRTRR
Briefly: Light-scattering assay of FtsZ polymerization. The class given is biochemical. The gist of the method: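 S. aureus FtsZ (4 μM) in 50 mM MOPS pH 6.5, preincubated 10 min at 25 °C with 1% DMSO vehicle or test compound. Baseline set after adding 50 mM KCl and 10 mM MgCl2. After 10 min, 1 mM GTP added. 90° light scattering (excitation/emission 600 nm) followed for 25 min, with blank background subtracted. Rate and extent of polymerization calculated. Triplicates.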

A further experiment deals with S. aureus FtsZ (SaFtsZ) (Staphylococcus aureus, UniProt P0A031). Briefly: GTPase activity assay. The class given is biochemical. The gist of the method:
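Phosphate-release kit assay: S. aureus FtsZ (7.3 μM) in assay buffer with 1% DMSO vehicle or varied concentrations of test compound. Reaction started with 200 μM GTP and run 30 min at room temperature. Colour reagent added for another 30 min to stop the reaction, and inorganic phosphate read at 620 nm. Triplicates.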

The next experiment deals with Z-ring in B. subtilis. Briefly: Visualization of Z-ring. The settings on record: 0.5 × MIC, 4 h. The class given is cell-based. The gist of the method: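 B. subtilis carrying IPTG-inducible GFP-FtsZ plasmid grown in LB with 30 μg mL−1 chloramphenicol at 37 °C with shaking; overnight culture diluted to 1% in LB with 40 μM IPTG plus test compound at 0.5 × MIC, 4 h at 37 °C. Cells fixed, resuspended in PBS, placed on 0.1% (w/v) poly-L-lysine-coated slides; imaged by confocal microscopy, 40× oil immersion.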

Experiment [8] relates to S. aureus ATCC 29213. Briefly: In vitro drug resistance development, serial passage. The class given is cell-based. An outline of the steps: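 Serial passage against S. aureus ATCC 29213: culture from the 0.5 × MIC well of the prior MIC plate diluted to 5 × 10^5 CFU mL−1 and exposed to a range of test compound concentrations. MIC read after 24 h at 37 °C. Cycle repeated 35 times. Ciprofloxacin, vancomycin and rifampin passaged in parallel.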

A further experiment has as its system MRSA strains. As to the kind of experiment: MIC, summary over MRSA strains. The following applies: Staphylococcus aureus, read-out: MIC against MRSA. The class given is cell-based, S. aureus.

For the molecule “2-((E)-4-Hydroxystyryl)-1-methyl-4-((Z)-(3-(3-(piperidin-1-yl)propyl)benzo[d]thiazol-2(3H)-ylidene)methyl)quinolin-1-ium iodide [Compound 4e2]”, the “MIC S. aureus ATCC 29213” value against S. aureus ATCC 29213 [1] (Table 2) is 16 µg/mL. In the experiment on S. aureus ATCC 43300 (MRSA), the “MIC S. aureus ATCC 43300” value is 8 µg/mL. For the same molecule, the “MIC S. aureus ATCC BAA-41” value against S. aureus ATCC BAA-41 (MRSA) is 16 µg/mL. Also, the “MIC S. aureus ATCC BAA-44” value with S. aureus ATCC BAA-44 is 16 µg/mL. Further, the “MIC S. aureus ATCC BAA-1747” value in the experiment on S. aureus ATCC BAA-1747 (MRSA) came to 32 µg/mL. In addition, the “MIC S. aureus ATCC BAA-1720” value in the experiment on S. aureus ATCC BAA-1720 (MRSA) was found to be 16 µg/mL. The “MIC E. faecalis ATCC 29212” value in the experiment on E. faecalis ATCC 29212 was greater than 64 µg/mL. Besides, the “MIC E. faecium ATCC 49624” value against E. faecium ATCC 49624 turned out to be 16 µg/mL. For the same molecule, the “MIC E. faecium ATCC 700221” value with E. faecium ATCC 700221 (Vancomycin-resistant strain, Table 2) came to 8 µg/mL. In addition, the “MIC S. epidermidis ATCC 12228” value in experiment [2] stood at 8 µg/mL. Further, the “MIC B. subtilis 168” value against B. subtilis 168 came out at 4 µg/mL. In addition, the “MIC E. coli ATCC 25922” value in the experiment with E. coli ATCC 25922 came to 4 µg/mL. The “MIC E. coli ATCC BAA-2469” value with E. coli ATCC BAA-2469 amounted to 8 µg/mL. Besides, the “MIC K. pneumoniae ATCC BAA-2470” value in experiment [3] was found to be 64 µg/mL. Moreover, the “MIC A. baumannii ATCC 19606” value against A. baumannii ATCC 19606 is greater than 64 µg/mL. In addition, the “MIC P. aeruginosa ATCC BAA-2108” value in experiment [4] came to 64 µg/mL. Moreover, the “MIC E. cloacae ATCC BAA-1143” value against E. cloacae ATCC BAA-1143 is greater than 64 µg/mL.
For `CC1CCN(CCCN2/C(=C/c3cc[n+](C)c4ccccc34)Sc3ccccc32)CC1.[I-]` [Compound 4b4, (Z)-1-Methyl-4-((3-(3-(4-methylpiperidin-1-yl)propyl)benzo[d]thiazol-2(3H)-ylidene)methyl)quinolin-1-ium iodide], the MIC in the experiment with S. aureus ATCC 29213 [1] (ATCC29213) came out at 2 µg/mL; with S. aureus ATCC 29213 [1] (ATCC29213, read-out: MIC S. aureus ATCC 29213) it was 2 µg/mL; with S. aureus ATCC 29213 [1] (ATCC29213, read-out: S. aureus ATCC 29213 (MIC)), 2 µg/mL; with S. aureus ATCC 43300 (Staphylococcus aureus, ATCC43300|MRSA, read-out: MIC S. aureus ATCC 43300), 8 µg/mL; in the experiment on S. aureus ATCC BAA-41 (Staphylococcus aureus, ATCCBAA41|MRSA, read-out: MIC S. aureus ATCC BAA-41) it was 1 µg/mL; in the experiment with S. aureus ATCC BAA-1747 (Staphylococcus aureus, ATCCBAA1747|MRSA, read-out: MIC S. aureus ATCC BAA-1747), 4 µg/mL. The MIC was 8 µg/mL with S. aureus ATCC BAA-1720 (Staphylococcus aureus, ATCCBAA1720|MRSA, read-out: MIC S. aureus ATCC BAA-1720); 16 µg/mL in the experiment with E. faecalis ATCC 29212 (Enterococcus faecalis, ATCC29212, read-out: MIC E. faecalis ATCC 29212); 8 µg/mL with E. faecium ATCC 49624 (Enterococcus faecium, ATCC49624, read-out: MIC E. faecium ATCC 49624); 16 µg/mL with E. faecium ATCC 700221 (Enterococcus faecium, ATCC700221); 2 to 16 µg/mL in the experiment with E. faecium ATCC 700221 (read-out: MIC against VRE); 0.25 µg/mL in experiment [2] (Staphylococcus epidermidis, ATCC12228, read-out: MIC S. epidermidis ATCC 12228). In addition, the MIC is 2 µg/mL in the experiment with E. coli ATCC 25922 (Escherichia coli, ATCC25922, read-out: MIC E. coli ATCC 25922); 2 µg/mL in the experiment with E. coli ATCC 8739; 1 to 8 µg/mL in the experiment with MRSA strains. Further, the 50% inhibitory concentration (IC50) in experiment [5] came to 20.2 µg/mL; in [6], 18.6 µg/mL; in experiment [7], 23.4 µg/mL. The molecule also registered a Kd at SaFtsZ of 3.23 µM. Also, the “Effect on FtsZ polymerization at a concentration gradient” value on S. aureus FtsZ (0.125–0.5 μg mL^−1) is recorded as “enhance FtsZ polymerization in a dose-dependent manner”. In addition, the “Light scattering signal compared to control (FtsZ polymerization)” value on S. aureus FtsZ (same concentration, 0.125 μg mL^−1) is “significant increase in light scattering signal”. At S. aureus FtsZ (SaFtsZ), the “Effect on GTPase activity of SaFtsZ” value is listed as “did not show any effect”. In the experiment on Z-ring in B. subtilis, the “Effect on Z-ring formation (GFP-FtsZ localization)” value is given as “promoted the mislocalization of the FtsZ protein”. Further, the “Increase of MIC after 35 passages” value in the experiment on S. aureus ATCC 29213 [8] was 8 fold.
